According to ChEMBL document CHEMBL1143122, “Novel analogs of D-e-MAPP and B13. Part 1: synthesis and evaluation as potential anticancer agents” (Bioorg Med Chem, 2008):

Assays:
U-251 = assay: Antiproliferative activity against human U251 cells after 48 hrs; type: functional; settings: U-251, 48 h
Outline: (§1)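 NCI 60-cell-line screen. Lines grown in RPMI 1640 with 5% fetal bovine serum and 2 mM L-glutamine, plated at 5,000–40,000 cells/well according to doubling time, left 24 h at 37 °C in 5% CO2. Drug stocks in DMSO at 400-fold the top final concentration. Five 10-fold dilutions, 10−4 to 10−8 M, incubated 48 h. Growth read spectrophotometrically as net protein; GI50 taken as 50% reduction.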

LOX IMVI = assay: Antiproliferative activity against human LOXIMVI cells after 48 hrs; type: functional
Outline: (§2)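 NCI 60-cell screen. Cells were grown in RPMI 1640 with 5% FBS and 2 mM L-glutamine, then plated at 5,000–40,000 cells/well according to doubling time and preincubated for 24 h at 37 °C in 5% CO2. Compounds were dissolved in DMSO at 400× the top final concentration and tested at five 10-fold dilutions from 10−4 to 10−8 M for 48 h. Growth was read spectrophotometrically; GI50 is 50% net protein reduction.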

M14 = assay: Antiproliferative activity against human M14 cells after 48 hrs; type: functional; settings: M14, 48 h; outline: as §2
SK-MEL-28 = assay: Antiproliferative activity against human SKMEL28 cells after 48 hrs; type: functional; settings: SK-MEL-28, 48 h; outline: as §2
SK-MEL-5 = assay: Antiproliferative activity against human SKMEL5 cells after 48 hrs; type: functional; settings: SK-MEL-5, 48 h; outline: as §2
UACC-257 = assay: Antiproliferative activity against human UACC257 cells after 48 hrs; type: functional; settings: UACC-257, 48 h; outline: as §1
IGROV-1 = assay: Antiproliferative activity against human IGROV1 cells after 48 hrs; type: functional; settings: IGROV-1, 48 h; outline: as §2
OVCAR-3 = assay: Antiproliferative activity against human OVCAR-3 cells after 48 hrs; type: functional; settings: OVCAR-3, 48 h; outline: as §2
OVCAR-4 = assay: Antiproliferative activity against human OVCAR4 cells after 48 hrs; type: functional; settings: OVCAR-4, 48 h; outline: as §2
SK-OV-3 = assay: Antiproliferative activity against human SKOV3 cells after 48 hrs; type: functional; settings: SK-OV-3, 48 h; outline: as §2
ACHN = assay: Antiproliferative activity against human ACHN cells after 48 hrs; type: functional; outline: as §2
UO-31 = assay: Antiproliferative activity against human UO31 cells after 48 hrs; type: functional; settings: UO-31, 48 h; outline: as §1
DU-145 = assay: Antiproliferative activity against human DU145 cells after 48 hrs; type: functional; settings: DU-145, 48 h; outline: as §2
Hs-578T = assay: Antiproliferative activity against human HS578T cells after 48 hrs; type: functional; outline: as §2
MDA-MB-435 = assay: Antiproliferative activity against human MDA-MB-435 cells after 48 hrs; type: functional; settings: Homo sapiens, MDA-MB-435, 48 h; outline: as §2
T47D = assay: Antiproliferative activity against human T47D cells after 48 hrs; type: functional; outline: as §1
HOP-62 = assay: Antiproliferative activity against human HOP62 cells after 48 hrs; type: functional; settings: HOP-62, 48 h; outline: as §2
NCI-H522 = assay: Antiproliferative activity against human NCI-H522 cells after 48 hrs; type: functional; settings: NCI-H522, 48 h; outline: as §2
HCC 2998 = assay: Antiproliferative activity against human HCC2998 cells after 48 hrs; type: functional; settings: HCC 2998, 48 h; outline: as §2
HT-29 = assay: Antiproliferative activity against human HT29 cells after 48 hrs; type: functional; settings: HT-29, 48 h; outline: as §2
KM12 = assay: Antiproliferative activity against human KM12 cells after 48 hrs; type: functional; settings: Homo sapiens, KM12, 48 h; outline: as §2
SW-620 = assay: Antiproliferative activity against human SW620 cells after 48 hrs; type: functional; settings: SW-620, 48 h; outline: as §1
SF-268 = assay: Antiproliferative activity against human SF268 cells after 48 hrs; type: functional; settings: SF-268, 48 h; outline: as §2
SF-539 = assay: Antiproliferative activity against human SF539 cells after 48 hrs; type: functional; settings: SF-539, 48 h; outline: as §2
SNB-19 = assay: Antiproliferative activity against human SNB19 cells after 48 hrs; type: functional; settings: SNB-19, 48 h; outline: as §2
SNB-75 = assay: Antiproliferative activity against human SNB75 cells after 48 hrs; type: functional; settings: SNB-75, 48 h; outline: as §2
MCF7 = assay: Antiproliferative activity against human MCF7 cells after 48 hrs; type: functional, cell-based; settings: MCF7, 48 h
K562 = assay: Antiproliferative activity against human K562 cells after 48 hrs; type: functional; settings: K562, 48 h; outline: as §2
A549 = assay: Antiproliferative activity against human A549 cells after 48 hrs; type: functional; settings: A549, 48 h; outline: as §2
[1] = Antiproliferative activity against human […] cells after 48 hrs; type: functional; outline: as §2
[2] = read-out: Log LC50 (the source's name) (converted)

C[C@H](NC(=O)CCCCCCCCCCCCCCC[n+]1ccccc1)[C@H](O)c1ccccc1.[Br-]
GI50 (U-251): 2.95 µM
CC50 (U-251; [2]): 38.9 µM
TGI (U-251; read-out: Log TGI (converted)): 13.8 µM
GI50 (LOX IMVI): 4.07 µM
LC50 (LOX IMVI): 44.7 µM
TGI (LOX IMVI; read-out: Log TGI (converted)): 14.8 µM
GI50 (M14): 6.31 µM
LC50 (M14): 46.8 µM
TGI (M14; read-out: Log TGI (converted)): 19.5 µM
GI50 (SK-MEL-28): 2.34 µM
LC50 (SK-MEL-28): 20.4 µM
TGI (SK-MEL-28; read-out: Log TGI (converted)): 6.03 µM
GI50 (SK-MEL-5): 1.62 µM
CC50 (SK-MEL-5; [2]): 9.55 µM
TGI (SK-MEL-5; read-out: Log TGI (converted)): 3.89 µM
GI50 (UACC-257): 2.24 µM
CC50 (UACC-257; [2]): 38.9 µM
TGI (UACC-257; read-out: Log TGI (converted)): 8.32 µM
GI50 (IGROV-1): 3.16 µM
LC50 (IGROV-1): 57.5 µM
TGI (IGROV-1; read-out: Log TGI (converted)): 15.8 µM
GI50 (OVCAR-3): 1.32 µM
LC50 (OVCAR-3): 26.3 µM
TGI (OVCAR-3; read-out: Log TGI (converted)): 6.46 µM
GI50 (OVCAR-4): 1.66 µM
LC50 (OVCAR-4): 42.7 µM
TGI (OVCAR-4; read-out: Log TGI (converted)): 12.3 µM
GI50 (SK-OV-3): 3.31 µM
CC50 (SK-OV-3; [2]): 35.5 µM
TGI (SK-OV-3; read-out: Log TGI (converted)): 12 µM
GI50 (ACHN): 21.9 µM
CC50 (ACHN; [2]): 91.2 µM
TGI (ACHN; read-out: Log TGI (converted)): 44.7 µM
GI50 (UO-31): 28.8 µM
LC50 (UO-31): > 100 µM
TGI (UO-31; read-out: Log TGI (converted)): 95.5 µM
GI50 (DU-145): 12.6 µM
CC50 (DU-145; [2]): 50.1 µM
TGI (DU-145; read-out: Log TGI (converted)): 25.1 µM
GI50 (Hs-578T): 3.24 µM
LC50 (Hs-578T): > 100 µM
TGI (Hs-578T; read-out: Log TGI (converted)): 13.5 µM
GI50 (MDA-MB-435): 2.63 µM
LC50 (MDA-MB-435): 25.7 µM
TGI (MDA-MB-435; read-out: Log TGI (converted)): 7.24 µM
GI50 (T47D): 0.933 µM
CC50 (T47D; [2]): 58.9 µM
TGI (T47D; read-out: Log TGI (converted)): 10.7 µM
GI50 (HOP-62): 7.08 µM
CC50 (HOP-62; [2]): 44.7 µM
TGI (HOP-62; read-out: Log TGI (converted)): 20.4 µM
GI50 (NCI-H522): 2.04 µM
CC50 (NCI-H522; [2]): 50.1 µM
TGI (NCI-H522; read-out: Log TGI (converted)): 13.2 µM
GI50 (HCC 2998): 1.55 µM
CC50 (HCC 2998; [2]): 30.9 µM
TGI (HCC 2998; read-out: Log TGI (converted)): 7.41 µM
GI50 (HT-29): 1.32 µM
LC50 (HT-29): 34.7 µM
TGI (HT-29; read-out: Log TGI (converted)): 11.7 µM
GI50 (KM12): 2.75 µM
CC50 (KM12; [2]): 36.3 µM
TGI (KM12; read-out: Log TGI (converted)): 11.5 µM
GI50 (SW-620): 6.92 µM
LC50 (concentration killing 50% of cells) (SW-620): 45.7 µM
TGI (SW-620; read-out: Log TGI (converted)): 20 µM
GI50 (SF-268): 3.24 µM
LC50 (SF-268): 43.7 µM
TGI (SF-268; read-out: Log TGI (converted)): 13.2 µM
GI50 (SF-539): 3.39 µM
LC50 (SF-539): 39.8 µM
TGI (SF-539; read-out: Log TGI (converted)): 14.1 µM
GI50 (SNB-19): 3.09 µM
CC50 (SNB-19; [2]): 38 µM
TGI (SNB-19; read-out: Log TGI (converted)): 13.2 µM
GI50 (SNB-75): 1.7 µM
CC50 (SNB-75; [2]): 38 µM
TGI (SNB-75; read-out: Log TGI (converted)): 11.2 µM
GI50 (MCF7): 1.48 µM
LC50 (MCF7): 20.9 µM
TGI (MCF7; read-out: Log TGI (converted)): 4.79 µM
GI50 (K562): 0.912 µM
LC50 (K562): 77.6 µM
TGI (K562; read-out: Log TGI (converted)): 15.8 µM
GI50 (A549): 5.13 µM
CC50 (A549; [2]): 67.6 µM
TGI (A549; read-out: Log TGI (converted)): 21.9 µM
GI50 [1]: 3.63 µM
LC50 [1]: 42.7 µM
TGI ([1]; read-out: Log TGI (converted)): 14.8 µM
